A word on the IC50: it is the concentration at which inhibition is half-maximal. Broadly, the inhibition is how much of the control response was suppressed.

The values that follow come from ChEMBL document CHEMBL3421574, “Discovery of Potent Inhibitors of Schistosoma mansoni NAD⁺ Catabolizing Enzyme” (J Med Chem, 2015).

SMILES strings stand for the structures. Calls of active or inactive are those of the source. The calls are words filed in the database; no cut-off is given here.

Assay [1] in a line: Inhibition of recombinant Schistosoma mansoni NACE using 1, N6-etheno NAD+ as substrate by fluorometric analysis. In outline:
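Continuous fluorometric read of recombinant SmNACE turning over ε-NAD+ to ε-ADP-ribose (ex 310 nm, em 410 nm), at 37 °C in 10 mM potassium phosphate pH 7.4 with 0.05% (w/v) emulphogen. Initial rates are taken at 6 inhibitor concentrations. IC50 comes from non-linear regression of residual activity against log[inhibitor]. Values are means of three independent determinations.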

For assay [2], the target named is T1, ADP-ribosyl cyclase/cyclic ADP-ribose hydrolase 1 (Homo sapiens, UniProt P28907).
T1 sequence (P28907 whole entry): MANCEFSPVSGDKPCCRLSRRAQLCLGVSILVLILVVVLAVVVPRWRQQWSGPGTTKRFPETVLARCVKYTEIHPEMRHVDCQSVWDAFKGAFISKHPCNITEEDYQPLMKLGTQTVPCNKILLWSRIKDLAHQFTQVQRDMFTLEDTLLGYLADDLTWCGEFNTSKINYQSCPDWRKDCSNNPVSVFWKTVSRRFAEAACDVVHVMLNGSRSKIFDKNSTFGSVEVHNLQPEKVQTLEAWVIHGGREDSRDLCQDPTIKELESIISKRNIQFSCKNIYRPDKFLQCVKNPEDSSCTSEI
Briefly: Inhibition of human CD38 by HPLC analysis.

A short description of assay [3]: Selectivity ratio of IC50 for human CD38 to IC50 for recombinant Schistosoma mansoni NACE.
Assay [4] deals with Schistosoma mansoni. Briefly: Competitive inhibition of recombinant Schistosoma mansoni NACE by Dixon plot analysis in presence of 1, N6-etheno NAD+. The procedure, abridged: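 Recombinant SmNACE with ε-NAD+ in 10 mM potassium phosphate pH 7.4, 0.05% (w/v) emulphogen, 37 °C. Initial rates are followed fluorometrically as ε-ADP-ribose appears (ex 310 nm, em 410 nm). Three fixed inhibitor concentrations are each combined with ε-NAD+ at 20, 50 and 100 µM, and 1/v is plotted against [I] (Dixon) to assign the inhibition type.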

The target of assay [5] is ADP-ribosyl cyclase/cyclic ADP-ribose hydrolase 1 (Homo sapiens) (UniProt P28907). Briefly: Inhibition of human CD38 at 100 uM by HPLC analysis relative to control. The procedure, abridged: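 Human CD38 with inhibitor at 100 µM, given as percent inhibition. Enzyme activity is measured by HPLC at 20 µM NAD+: isocratic C18 separation (10 mM ammonium phosphate pH 5.5, 1.2% (v/v) acetonitrile, 1 mL/min) with detection at 260 nm, plus radiodetection when [14C]NAD+ is added.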

For assay [6], the system named is Schistosoma mansoni. Briefly: Inhibition of recombinant Schistosoma mansoni NACE using 1, N6-etheno NAD+ as substrate at 100 uM by fluorometric analysis relative to control. The procedure, abridged:
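Single-point screen at 100 µM inhibitor against recombinant SmNACE with ε-NAD+ substrate. Initial-rate fluorescence of ε-ADP-ribose is read (ex 310 nm, em 410 nm) at 37 °C in 10 mM potassium phosphate pH 7.4 with 0.05% (w/v) emulphogen, and expressed as percent inhibition.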

Assay [7] concerns Schistosoma mansoni. Briefly: Inhibition of recombinant Schistosoma mansoni NACE using NAD+ as substrate at 100 uM by HPLC analysis relative to control. The procedure, abridged:
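HPLC assay for recombinant SmNACE at 20 µM NAD+ substrate, used where compounds fluoresce on their own. Inhibitor is tested at 100 µM. Products are separated isocratically on a C18 column (10 mM ammonium phosphate pH 5.5, 1.2% (v/v) acetonitrile, 1 mL/min) and detected at 260 nm. In some runs [adenosine-U-14C]NAD+ is added with radiodetection.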

As for `COc1ccccc1/C=N\N(C)C(=O)c1ccoc1C`, the IC50 in assay [1] (read-out: IC50) turned out to be 513 µM.

As to `Cc1occc1C(=O)N/N=C\c1ccccc1O`, the IC50 came to 430 µM in assay [2] and 0.13 µM in assay [1] (read-out: IC50). Further, in assay [3], the Ratio IC50 is more than 1000. In assay [4], the “Inhibition type (Dixon plot)” value is “Active”. The compound also showed an inhibition in assay [5] of 20%.

`Cc1occc1C(=O)N/N=C\c1cc(Cl)ccc1O`: in assay [3], the Ratio IC50 is more than 1000. The IC50 in assay [1] (read-out: IC50) worked out at 0.033 µM. The compound further had an inhibition in assay [5] of 0%.

Regarding `Cc1occc1C(=O)NNC(=O)c1cc(Cl)ccc1O`, the Ratio IC50 in assay [3] is more than 1000. In addition, the IC50 in assay [1] (read-out: IC50) amounted to 0.039 µM. The “Inhibition type (Dixon plot)” value in assay [4] was “Active”. Moreover, the inhibition in assay [5] came to 6.7%.

In the case of `Cc1occc1C(=O)NNCc1ccccc1O`, the IC50 in assay [1] (read-out: IC50) was found to be 12.3 µM. In assay [5], this compound came in with an inhibition of 0%.

`COc1ccccc1/C=N\NC(=O)c1ccoc1C`: the IC50 in assay [1] (read-out: IC50) was determined as 67 µM. The same compound showed an inhibition in assay [5] of 0%.

In the case of `Cc1occc1C(=O)N/N=C\c1c(O)cc(Cl)cc1Cl`, the Ratio IC50 in assay [3] is more than 1000. Further, the IC50 in assay [1] (read-out: IC50) was determined as 0.077 µM. The inhibition in assay [5] amounted to 0%.

For `Cc1cccc(C(=O)NNC(=O)c2ccoc2C)c1O`, the IC50 result in assay [1] is given as “ND(Insoluble)”.

On to `Cc1occc1C(=O)N/N=C\c1cccc(F)c1O`, for which the IC50 was 26 µM in assay [2] and 0.036 µM in assay [1] (read-out: IC50). For the same compound, the “Inhibition type (Dixon plot)” value in assay [4] is “Active”. This compound had an inhibition in assay [5] of 27.2%.

Regarding `COc1cc(O)c(/C=N\NC(=O)c2ccoc2C)c(OC)c1`, the IC50 in assay [1] (read-out: IC50) is 0.19 µM. This compound also registered an inhibition in assay [5] of 0%.

`COc1ccccc1CCNC(=O)c1ccoc1C`: in assay [6], the inhibition is 0%.

With `COc1ccc(O)c(/C=N\NC(=O)c2ccoc2C)c1`, in assay [3], the Ratio IC50 was more than 1000. The IC50 in assay [1] (read-out: IC50) came out at 0.045 µM. The compound further came in with an inhibition in assay [5] of 0%.

`O=C1c2c(O)cc(O)cc2OC(c2ccc(O)c(O)c2)C1O` (racemic): the inhibition in assay [7] and in assay [6] was more than 40% throughout.

For `Cc1occc1C(=O)N(C)/N=C\c1ccccc1O`, the IC50 result in assay [1] is “ND(Insoluble)”.

On to `Cc1occc1C(=O)N/N=C\c1ccc(O)c(O)c1`, for which the IC50 amounted to 109 µM in assay [2] and 88 µM in assay [1] (read-out: IC50). Also, the “Inhibition type (Dixon plot)” value in assay [4] is “Active”.

Turning to `COc1ccc(C(=O)NNC(=O)c2ccoc2C)c(O)c1`, in assay [3], the Ratio IC50 was more than 1000. In addition, the IC50 in assay [1] (read-out: IC50) was found to be 0.074 µM. The “Inhibition type (Dixon plot)” value in assay [4] was “Active”. The compound also had an inhibition in assay [5] of 6.7%.

`Cc1occc1C(=O)NNC(=O)c1ccccc1O`: the IC50 was found to be 120 µM in assay [2] and 0.25 µM in assay [1] (read-out: IC50). Moreover, the inhibition in assay [5] was found to be 27.6%.

In the case of `Cc1occc1C(=O)N/N=C\c1cccc(C(C)(C)C)c1O`, the IC50 in assay [1] (read-out: IC50) is 105 µM.

Turning to `Cc1cccc(/C=N\NC(=O)c2ccoc2C)c1O`, in assay [1] (read-out: IC50), the IC50 is 59 µM. The compound also displayed an inhibition in assay [5] of 0%.

Regarding `Cc1occc1C(=O)N/N=C\c1ccccc1`, the IC50 in assay [2] was determined as 296 µM; in assay [1] (read-out: IC50) it was 330 µM.

Turning to `C/C(=N/NC(=O)c1ccoc1C)c1ccccc1O`, in assay [1], the IC50 result was “ND(Insoluble)”.

In the case of `Cc1occc1-c1nnc(-c2ccccc2O)o1`, the inhibition in assay [6] and in assay [5] was 0% each time.

Regarding `COc1ccc(-c2nnc(-c3ccoc3C)o2)c(O)c1`, the inhibition in assay [6] and in assay [5] was 0% each time.

As to `COc1ccc(/C=N\NC(=O)c2ccoc2C)c(O)c1`, in assay [3], the Ratio IC50 is more than 1000. For the same compound, the IC50 in assay [1] (read-out: IC50) amounted to 0.032 µM. The inhibition in assay [5] is 0%.

For the compound `Cc1occc1C(=O)N/N=C\c1cccc(Cl)c1O`, the IC50 is 14 µM in assay [2] and 0.15 µM in assay [1] (read-out: IC50). Moreover, in assay [5], the inhibition was 66.7%.

`Cc1occc1C(=O)N/N=C\c1cccc(O)c1O`: in assay [1] (read-out: IC50), the IC50 turned out to be 8.7 µM. In assay [5], this compound displayed an inhibition of 0%.

Turning to `COc1ccccc1CNNC(=O)c1ccoc1C`, the IC50 in assay [1] (read-out: IC50) was determined as 11.6 µM. The same compound returned an inhibition in assay [5] of 0%.

On to `COc1cc(/C=N\NC(=O)c2ccoc2C)ccc1O`, for which the IC50 in assay [2] came out at 103 µM; in assay [1] (read-out: IC50) it was 80 µM.

As to `Cc1occc1-c1nnc(-c2cc(Cl)ccc2O)o1`, the inhibition in assay [6] and in assay [5] was 0% throughout.

`Cc1occc1C(=O)NCCc1ccccc1O`: in assay [1] (read-out: IC50), the IC50 is 131 µM.
